Experimental data published in ChEMBL document CHEMBL4689842, “EUbOPEN Chemogenomics Library wave 1” (2021).

Test system: Fibroblast
Test: Multiplex assay against human fibroblast
Assay type: toxicity, cell-based
Procedure, shortened: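 Live cells carried four stains from seeding: Hoechst33342, BioTracker Green Microtubule Cytoskeleton Dye, MitoTracker Red and Annexin V Alexa Fluor 680. They were imaged on a CQ1 microscope at 37°C and 5% CO2 after compound addition. Using CellPathfinder machine-learning gating, cells were split into Hoechst high-intensity objects or normal cells, normal cells into healthy, pyknosed or fragmented nuclei, and pyknosed cells into mitotic or apoptotic; tubulin, mitochondrial-mass and membrane-permeability phenotypes are per cents of healthy-nucleus cells.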

[1] = 12 h, 1 µM, compound concentration 1 uM, replicate 1
[2] = 12 h, 1 µM, compound concentration 1 uM, replicate 2
[3] = 12 h, 10 µM, compound concentration 10 uM, replicate 1
[4] = 12 h, 10 µM, compound concentration 10 uM, replicate 2
[5] = 24 h, 1 µM, compound concentration 1 uM, replicate 1
[6] = 24 h, 1 µM, compound concentration 1 uM, replicate 2
[7] = 24 h, 10 µM, compound concentration 10 uM, replicate 1
[8] = 24 h, 10 µM, compound concentration 10 uM, replicate 2
[9] = 48 h, 1 µM, compound concentration 1 uM, replicate 1
[10] = 48 h, 1 µM, compound concentration 1 uM, replicate 2
[11] = 48 h, 10 µM, compound concentration 10 uM, replicate 1
[12] = 48 h, 10 µM, compound concentration 10 uM, replicate 2

## OC1(c2ccc(Cl)cc2)CCN(Cc2c[nH]c3ccccc23)CC1
[1]
  Population Apoptotic (%): 58%
  Population Fragmented Nuclei (%): 26%
  Population Healthy Nuclei (%): 41%
  Population Hoechst High Intensity Objects (%): 11%
  Population Membrane Permeable-Phenotype (%): 22%
  Population Mitochondria Different-Phenotype (%): 6%
  Population Mitotic Cells (%): 41%
  Population Normal (%): 88%
  Population Pyknosed Nuclei (%): 32%
  Population Tubulin-Different-Phenotype (%): 33%
  Total Cell Count: 169
[2]
  Population Apoptotic (%): 0%
  Population Fragmented Nuclei (%): 13%
  Population Healthy Nuclei (%): 77%
  Population Hoechst High Intensity Objects (%): 10%
  Population Membrane Permeable-Phenotype (%): 3%
  Population Mitochondria Different-Phenotype (%): 13%
  Population Mitotic Cells (%): 100%
  Population Normal (%): 89%
  Population Pyknosed Nuclei (%): 9%
  Population Tubulin-Different-Phenotype (%): 9%
  Total Cell Count: 78
[3]
  Population Apoptotic (%): 63%
  Population Fragmented Nuclei (%): 37%
  Population Healthy Nuclei (%): 38%
  Population Hoechst High Intensity Objects (%): 30%
  Population Membrane Permeable-Phenotype (%): 13%
  Population Mitochondria Different-Phenotype (%): 34%
  Population Mitotic Cells (%): 36%
  Population Normal (%): 69%
  Population Pyknosed Nuclei (%): 23%
  Population Tubulin-Different-Phenotype (%): 90%
  Total Cell Count: 246
[4]
  Population Apoptotic (%): 42%
  Population Fragmented Nuclei (%): 13%
  Population Hoechst High Intensity Objects (%): 3%
  Population Membrane Permeable-Phenotype (%): 4%
  Population Mitochondria Different-Phenotype (%): 95%
  Population Mitotic Cells (%): 57%
  Population Normal (%): 96%
  Population Pyknosed Nuclei (%): 47%
  Population Tubulin-Different-Phenotype (%): 60%
  Total Cell Count: 74
[5]
  Population Apoptotic (%): 52%
  Population Fragmented Nuclei (%): 29%
  Population Healthy Nuclei (%): 47%
  Population Hoechst High Intensity Objects (%): 14%
  Population Membrane Permeable-Phenotype (%): 25%
  Population Mitochondria Different-Phenotype (%): 10%
  Population Mitotic Cells (%): 47%
  Population Normal (%): 85%
  Population Pyknosed Nuclei (%): 22%
  Population Tubulin-Different-Phenotype (%): 42%
  Total Cell Count: 174
[6]
  Population Apoptotic (%): 20%
  Population Fragmented Nuclei (%): 5%
  Population Healthy Nuclei (%): 88%
  Population Hoechst High Intensity Objects (%): 8%
  Population Membrane Permeable-Phenotype (%): 4%
  Population Mitochondria Different-Phenotype (%): 13%
  Population Mitotic Cells (%): 80%
  Population Normal (%): 91%
  Population Pyknosed Nuclei (%): 6%
  Population Tubulin-Different-Phenotype (%): 8%
  Total Cell Count: 77
[7]
  Population Apoptotic (%): 64%
  Population Fragmented Nuclei (%): 24%
  Population Healthy Nuclei (%): 50%
  Population Hoechst High Intensity Objects (%): 43%
  Population Membrane Permeable-Phenotype (%): 20%
  Population Mitochondria Different-Phenotype (%): 51%
  Population Mitotic Cells (%): 35%
  Population Normal (%): 56%
  Population Pyknosed Nuclei (%): 24%
  Population Tubulin-Different-Phenotype (%): 75%
  Total Cell Count: 224
[8]
  Population Apoptotic (%): 66%
  Population Fragmented Nuclei (%): 21%
  Population Healthy Nuclei (%): 27%
  Population Hoechst High Intensity Objects (%): 5%
  Population Membrane Permeable-Phenotype (%): 5%
  Population Mitochondria Different-Phenotype (%): 94%
  Population Mitotic Cells (%): 33%
  Population Normal (%): 94%
  Population Pyknosed Nuclei (%): 51%
  Population Tubulin-Different-Phenotype (%): 52%
  Total Cell Count: 85
[9]
  Population Apoptotic (%): 82%
  Population Fragmented Nuclei (%): 33%
  Population Healthy Nuclei (%): 26%
  Population Hoechst High Intensity Objects (%): 0%
  Population Membrane Permeable-Phenotype (%): 54%
  Population Mitochondria Different-Phenotype (%): 0%
  Population Mitotic Cells (%): 17%
  Population Normal (%): 100%
  Population Pyknosed Nuclei (%): 40%
  Population Tubulin-Different-Phenotype (%): 90%
  Total Cell Count: 42
[10]
  Population Apoptotic (%): 50%
  Population Fragmented Nuclei (%): 43%
  Population Healthy Nuclei (%): 54%
  Population Hoechst High Intensity Objects (%): 14%
  Population Membrane Permeable-Phenotype (%): 5%
  Population Mitochondria Different-Phenotype (%): 1%
  Population Mitotic Cells (%): 50%
  Population Normal (%): 85%
  Population Pyknosed Nuclei (%): 1%
  Population Tubulin-Different-Phenotype (%): 46%
  Total Cell Count: 119
[11]
  Population Fragmented Nuclei (%): 36%
  Population Healthy Nuclei (%): 26%
  Population Hoechst High Intensity Objects (%): 40%
  Population Membrane Permeable-Phenotype (%): 16%
  Population Mitochondria Different-Phenotype (%): 56%
  Population Normal (%): 59%
  Population Pyknosed Nuclei (%): 37%
  Population Tubulin-Different-Phenotype (%): 70%
  Total Cell Count: 191
[12]
  Population Apoptotic (%): 90%
  Population Fragmented Nuclei (%): 39%
  Population Healthy Nuclei (%): 24%
  Population Hoechst High Intensity Objects (%): 30%
  Population Membrane Permeable-Phenotype (%): 17%
  Population Mitochondria Different-Phenotype (%): 47%
  Population Mitotic Cells (%): 9%
  Population Normal (%): 69%
  Population Pyknosed Nuclei (%): 35%
  Population Tubulin-Different-Phenotype (%): 52%
  Total Cell Count: 133
